PMC7080202 (Medicinal Chemistry Research, 2013)
Read-outs that look alike come from different tables or passages of the source.

Legend:
[1] = system: Herpes simplex virus-1 (KOS); assay: microbe, parasite or virus in culture; format: cell-based, herpes simplex virus type 1; settings: read-out: EC50 Herpes simplex virus-1 (KOS)
Coxsackie virus B4 [2] = assay: microbe, parasite or virus in culture; format: cell-based; settings: read-out: Antiviral activity EC50 Coxsackie virus B4
[3] = system: Herpes simplex virus-2 (G); assay: microbe, parasite or virus in culture; format: cell-based, herpes simplex virus type 2; settings: read-out: EC50 Herpes simplex virus-2 (G)
Influenza A H1N1 subtype = assay: Anti-influenza virus activity, influenza A H1N1 in MDCK cells; format: cell-based, influenza A virus A/Puerto Rico/8/34 (H1N1); settings: for EC50: read-out: Antiviral EC50 Influenza A H1N1 subtype MTS, MDCK cells, MTS; for anti-influenza activity (in words): H1N1, H3N2 and influenza B, below the non-toxic concentration of 100 µM
Coxsackie virus B4 [4] = assay: microbe, parasite or virus in culture; format: cell-based; settings: read-out: Antiviral activity EC50 Coxsackie virus B4; remark: listed apart in the source
[5] = system: Vesicular stomatitis virus; assay: microbe, parasite or virus in culture; format: cell-based; settings: read-out: EC50 Vesicular stomatitis virus
HeLa cell cultures = assay: Cytotoxicity; format: cell-based
Procedure, shortened: (§1)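 Cell cultures incubated with varying concentrations of test compound, then examined by microscopy. MCC is the lowest concentration that causes a microscopically detectable alteration of normal cell morphology. HEL, Vero and HeLa lines were monitored regularly for mycoplasma and found free of it.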

Reovirus-1 = assay: organism not typed; format: cell-based; settings: read-out: Antiviral activity EC50 Reovirus-1
[6] = system: Human embryonic lung cell cultures; assay: Cytotoxicity; format: cell-based
Procedure, shortened: as §1

Influenza A H3N2 subtype = assay: Anti-influenza virus activity, influenza A H3N2 in MDCK cells; format: cell-based, influenza A virus A/Hong Kong/7/87 (H3N2); settings: read-out: Antiviral EC50 Influenza A H3N2 subtype MTS
Vero cell cultures = assay: Cytotoxicity; format: cell-based
Procedure, shortened: as §1

Para-influenza-3 virus = assay: organism not typed; format: cell-based, parainfluenza-3 virus; settings: read-out: Antiviral activity EC50 Para-influenza-3 virus
Vaccinia virus = assay: microbe, parasite or virus in culture; format: cell-based; settings: read-out: EC50 Vaccinia virus
Punta Toro virus = assay: microbe, parasite or virus in culture; format: cell-based; settings: read-out: Antiviral activity EC50 Punta Toro virus
Sindbis virus = assay: microbe, parasite or virus in culture; format: cell-based; settings: read-out: Antiviral activity EC50 Sindbis virus
Feline corona virus = assay: Antiviral CPE assay, feline corona virus in CRFK cells; format: cell-based, feline coronavirus (FIPV); settings: read-out: EC50 Feline corona virus; CRFK cell culture
[7] = system: Herpes simplex virus-1TK-KOS ACV^r; assay: microbe, parasite or virus in culture; format: cell-based, herpes simplex virus type 1; settings: read-out: EC50 Herpes simplex virus-1TK-KOS ACV^r
MDCK cells = settings: for Cytotoxicity Minimum cytotoxic concentration: microscopically detectable alteration of normal cell morphology; for CC50: read-out: Cytotoxicity CC50, MTS assay
[8] = system: Crandell-Rees feline kidney cells; assay: Cytotoxicity; format: cell-based
Feline herpes virus = assay: Antiviral CPE assay, feline herpes virus in CRFK cells; format: cell-based; settings: read-out: EC50 Feline herpes virus
Influenza B = assay: Anti-influenza virus activity, influenza B in MDCK cells; format: cell-based, influenza B virus B/Hong Kong/5/72
[9] = system: Vesicular stomatitis virus; format: cell-based; settings: read-out: Antiviral activity EC50 Vesicular stomatitis virus
[10] = system: Cytomegalovirus AD-169 strain; format: cell-based, human cytomegalovirus; settings: both strains of HCMV (AD-169 and Davis)
[11] = system: Cytomegalovirus Davis strain; assay: microbe, parasite or virus in culture; format: cell-based; settings: Human betaherpesvirus 5, HEL, read-out: EC50 Cytomegalovirus Davis strain
in vitro = settings: dog
[12] = read-out: Antiviral EC50 Influenza B MTS, MDCK cells, MTS

| Molecule | EC50 ([1]; HEL cell culture) | EC50 (Coxsackie virus B4 [2]; Vero cell cultures) | EC50 ([3]; HEL cell culture) | EC50 (Influenza A H1N1 subtype) | EC50 (Coxsackie virus B4 [4]; HeLa cell cultures) | EC50 [5] | Minimum cytotoxic concentration (HeLa cell cultures) | EC50 (Reovirus-1; Vero cell cultures) | Minimum cytotoxic concentration [6] | EC50 (Influenza A H3N2 subtype) | Minimum cytotoxic concentration (Vero cell cultures) | EC50 (Para-influenza-3 virus) | EC50 (Vaccinia virus) | EC50 (Punta Toro virus; Vero cell cultures) | EC50 (Sindbis virus; Vero cell cultures) | EC50 (Feline corona virus) | EC50 ([7]; HEL cell culture) | Cytotoxicity Minimum cytotoxic concentration (MDCK cells) | CC50 (MDCK cells) | Minimum cytotoxic concentration [8] | also measured |
| --- | --- | --- | --- | --- | --- | --- | --- | --- | --- | --- | --- | --- | --- | --- | --- | --- | --- | --- | --- | --- | --- |
| 1-{[(4-Nitrophenyl)methylidene]amino}-3-{[(3Z)-2-oxo-2,3-dihydro-1H-indol-3-ylidene]amino}thiourea [4d] | > 100 µM | > 20 µM | > 100 µM | > 100 µM | > 100 µM | > 100 µM | >100 µM | > 20 µM | 100 µM | > 100 µM | 100 µM | > 20 µM | > 100 µM | > 20 µM | > 20 µM | > 100 µM | > 100 µM | >100 | > 100 µM | >100 µM | EC50 (Feline herpes virus; CRFK cell culture): > 100 µM; EC50 (Influenza B; [12]): > 100 µM; EC50 [9]: > 100 µM |
| 1-({[4-(dimethylamino)phenyl]methylidene}amino)-3-{[(3Z)-2-oxo-2,3-dihydro-1H-indol-3-ylidene]amino}thiourea [4c] | > 100 µM | > 100 µM | > 100 µM | > 100 µM | > 100 µM | > 100 µM | >100 µM | > 100 µM | ≥100 µM | > 100 µM | >100 µM | > 100 µM | > 100 µM | > 100 µM | > 100 µM | > 100 µM | > 100 µM | >100 | > 100 µM | >100 µM | EC50 (Feline herpes virus; CRFK cell culture): > 100 µM; EC50 (Influenza B; [12]): > 100 µM; EC50 [9]: > 100 µM |
| 1-{[(3,4-Dimethoxyphenyl)methylidene]amino}-3-{[(3Z)-2-oxo-2,3-dihydro-1H-indol-3-ylidene]amino}thiourea [4f] | > 20 µM | > 20 µM | > 20 µM | 37 ± 25 µM | > 100 µM | > 20 µM | >100 µM | > 20 µM | 100 µM | 27 ± 7.3 µM | ≥20 µM | > 20 µM | > 20 µM | > 20 µM | > 20 µM | > 100 µM | > 20 µM | >100 | > 100 µM | 100 µM | anti-influenza activity (in words) (Influenza A H1N1 subtype): some activity; EC50 (Feline herpes virus; CRFK cell culture): > 100 µM; EC50 (Influenza B; [12]): 37 ± 8.75 µM; EC50 [9]: > 100 µM |
| 3-[(1H-indol-3-ylmethylidene)amino]-1-{[(3Z)-2-oxo-2,3-dihydro-1H-indol-3-ylidene]amino}thiourea [4a] | > 20 µM | > 20 µM | > 20 µM | > 4 µM | > 20 µM | > 20 µM | ≥20 µM | > 20 µM | 60 µM | > 4 µM | 100 µM | > 20 µM | > 20 µM | > 20 µM | > 20 µM | > 20 µM | > 20 µM | 20 | 51 µM | 86 µM | antiviral activity against HCMV (in words) [10]: moderate activity; EC50 (Feline herpes virus; CRFK cell culture): > 20 µM; EC50 (Influenza B; [12]): > 4 µM; EC50 [9]: > 20 µM |
| O=C(N/N=C1\C(=O)Nc2ccc([N+](=O)[O-])cc21)N/N=C1\C(=O)Nc2ccc([N+](=O)[O-])cc21 [6d, 1,3-Bis({[(3Z)-5-nitro-2-oxo-2,3-dihydro-1H-indol-3-ylidene]amino})urea] |  |  |  |  |  |  | >100 µM |  | ≥100 µM |  | >100 µM |  |  |  |  |  |  | >100 |  | >100 µM | EC50 ([1]; Human alphaherpesvirus 1, HEL): > 100 µM; EC50 (Coxsackie virus B4 [2]; Enterovirus B, B4, Vero): > 100 µM; EC50 ([3]; Human alphaherpesvirus 2, HEL): > 100 µM; anti-influenza activity (in words) (Influenza A H1N1 subtype): some activity; EC50 (Coxsackie virus B4 [4]; Enterovirus B, B4, HeLa): > 100 µM; EC50 ([5]; Vesicular stomatitis virus, HEL): > 100 µM; EC50 (Reovirus-1; Vero): > 100 µM; EC50 [11]: > 100 µM; CC50 (in vitro): > 100 µM; EC50 (Para-influenza-3 virus; Vero): > 100 µM; EC50 (Vaccinia virus; Orthopoxvirus vaccinia, HEL): > 100 µM; EC50 (Punta Toro virus; Punta Toro virus, Vero): > 100 µM; EC50 (Sindbis virus; Sindbis virus, Vero): > 100 µM; EC50 ([7]; Human alphaherpesvirus 1, HEL): > 100 µM; EC50 (Feline herpes virus; CRFK): > 100 µM; EC50 (Influenza B; Influenza B virus, MDCK, read-out: Antiviral EC50 Influenza B MTS): 38 ± 1.3 µM; EC50 (Influenza B; Influenza B virus, MDCK, read-out: Antiviral EC50 Influenza B Visual CPE score): 47 ± 2.5 µM |
| 1-{[(4-Chlorophenyl)methylidene]amino}-3-{[(3Z)-2-oxo-2,3-dihydro-1H-indol-3-ylidene]amino}thiourea [4e] | > 100 µM | > 100 µM | > 100 µM | > 100 µM | > 100 µM | > 100 µM | >100 µM | > 100 µM | 100 µM | > 100 µM | >100 µM | > 100 µM | > 100 µM | > 100 µM | > 100 µM | > 100 µM | > 100 µM | >100 | > 100 µM | >100 µM | EC50 (Feline herpes virus; CRFK cell culture): > 100 µM; EC50 (Influenza B; [12]): > 100 µM; EC50 [9]: > 100 µM |
